Only some compounds are listed: those with a hit (about 3% of all), similar ones and a draw of the others.
TAAR1 ag: human TAAR1 agonism. Q96RJ0. CHO RD-HGA16 TAAR1, Fluo-8 calcium fluorescence; vehicle wells 0%, saturating PEA agonist 100%. activation, % at 3 µM. 360,000 compounds, 0.99% hits. AID 624467;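 active = activation above the mean activation of all test compounds in the run plus 3 SD, cut at about 38% in these data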
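test system = CHO RD-HGA16 cells carrying human TAAR1 plus Gα16 | schedule = 17-24 h seeding, 75 min 37 °C dye, 30 min RT | compound dosing = 3 µM single concentration | control set = DMSO and PEA EC100 | replicates = n 1 | signal = Fluo-8 fluorescence, 5 s baseline then 140 s kinetic read | measure = percent activation vs PEA EC100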
TAAR1 antagonist: human TAAR1 antagonism; Q96RJ0; CHO RD-HGA16 TAAR1, Fluo-8 calcium fluorescence, antagonist; inhibition, % at 3 µM; 360,000 compounds, 1.5% hits;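 active = inhibition above a per-plate cutoff, the mean inhibition of test compounds on that plate plus 3 SD, cut at about 49% in these data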;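 note: 0% = DMSO plus EC80 beta-PEA response and 100% = DMSO alone without agonist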
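Assay system: RD-HGA16 CHO cells with stable hTAAR1 and Gα16 / Reagent: EC80 β-phenethylamine stimulus / Doses: 3 µM, single point / Timing: dye loading 75 min at 37 °C, then 30 min room temperature / Measured by: Fluo-8 intracellular calcium dye fluorescence, real-time kinetic reads / Controls: vehicle wells and EC80 agonist wells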
CHRM4 PAM: potentiates acetylcholine response at human M4 receptor; AID 624126; 360,000 compounds, 0.4% hits; activation, % at 3 µM; CHO-K1 hM4/Gqi5, Fluo-8 calcium fluorescence, ACh EC20; 0% = ACh EC20, 100% = maximal ACh; P08173;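 active = activation above its plate's cutoff, the mean activation of sample wells plus 3 SD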
Target sequence (P08173 whole entry, looked up): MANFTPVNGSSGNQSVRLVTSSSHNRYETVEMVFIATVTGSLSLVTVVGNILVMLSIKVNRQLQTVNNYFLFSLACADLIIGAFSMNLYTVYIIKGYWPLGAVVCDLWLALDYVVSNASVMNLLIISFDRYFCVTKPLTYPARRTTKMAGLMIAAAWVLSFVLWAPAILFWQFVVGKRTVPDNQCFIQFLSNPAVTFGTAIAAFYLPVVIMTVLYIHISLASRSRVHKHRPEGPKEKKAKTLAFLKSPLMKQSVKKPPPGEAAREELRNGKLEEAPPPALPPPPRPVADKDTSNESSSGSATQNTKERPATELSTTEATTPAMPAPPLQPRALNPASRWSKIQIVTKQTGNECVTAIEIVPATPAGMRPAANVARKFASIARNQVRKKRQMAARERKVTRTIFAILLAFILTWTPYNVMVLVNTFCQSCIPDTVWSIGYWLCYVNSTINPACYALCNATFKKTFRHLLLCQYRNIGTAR
M4 ag: CHRM4 agonism in calcium assay | CHO-K1 hM4/Gqi5, Fluo-8 calcium fluorescence; vehicle 0%, full acetylcholine response 100% | AID 624127 | activation, % at 3 µM | 360,000 compounds, 0.14% hits;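 active = activation above the run mean over all test wells plus 3 SD, cut at about 32% in these data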;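 note: peak over basal fluorescence ratio per well then scaled between controls; 0% = DMSO wells and 100% = acetylcholine at EC100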
CHRM4 antagonist: blocks acetylcholine activation of human M4 receptor | CHO-hM4 cells, ACh EC80, Fluo-8 calcium fluorescence | inhibition, % at 3 µM | 360,000 compounds, 0.73% hits;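 active = inhibition above its plate's cutoff, the mean inhibition of sample wells plus 3 SD, cut at about 27% in these data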;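 note: 0% = acetylcholine EC80 with DMSO and 100% = DMSO without agonist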
TAAR1 nonsel count: nonselective antagonism, TAAR1 counter-screen; AID 651780; counterscreen cell line, calcium fluorescence, antagonist mode; shares compounds with TAAR1 antagonist; inhibition, % at 3 µM; 2,400 compounds, 77% hits; in the data active = inhibition above about 22%;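 note: CHO-Ga16 host cells stimulated with ATP at an EC80 level; 0% = agonist EC80 plus vehicle and 100% = vehicle without agonist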
TAAR1 ant conf: human TAAR1 antagonism, confirmed; shares compounds with TAAR1 antagonist; TAAR1-expressing cells, fluorescence antagonist read-out; inhibition, % at 3 µM; 2,400 compounds, 40% hits; in the data active = inhibition above about 49%;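 note: CHO-Ga16 host cells challenged with agonist PEA near its EC80; 0% = agonist at EC80 plus vehicle and 100% = vehicle with no agonist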
Ga16 ag counter: nonselective Ga16 agonism, counter-screen; shares compounds with TAAR1 antagonist; Ga16-expressing cells, calcium fluorescence, agonist counterscreen; activation, % at 3 µM; 2,400 compounds, 18% hits; AID 651953; in the data active = activation above about 12%;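 note: 0% = vehicle wells and 100% = saturating stimulus response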
TAAR1 ag count: activates human TAAR1 in antagonist counter-screen; shares compounds with TAAR1 antagonist; hTAAR1 cell line, fluorescence activation, agonist mode; activation, % at 3 µM; 2,400 compounds, 2% hits; AID 651955; in the data active = activation above about 37%;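 note: CHO cells stably expressing TAAR1 with calcium dye readout; 0% = DMSO vehicle and 100% = full agonist response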
Starred values were filed as active, the others as inactive; · = no result shown.

SMILES	TAAR1 ag	TAAR1 antagonist	CHRM4 PAM	M4 ag	CHRM4 antagonist	TAAR1 nonsel count	TAAR1 ant conf	Ga16 ag counter	TAAR1 ag count
O=C(NC(CC1=CCCCC1)c1ccccc1)C(F)(F)F (stereo unspecified)	-2	3	·	·	·	·	·	·	·
CC(OC(=O)c1c2c(nc3ccccc13)/C(=C\c1ccc3c(c1)OCO3)CCC2)C(=O)Nc1ccc(S(N)(=O)=O)cc1 (stereo unspecified)	·	·	-4	5	8	·	·	·	·
O=C(Nc1nc2ccccc2c(=O)[nH]1)c1ccccc1SCc1ccccc1	8	50*	4	2	0	31*	53*	6	7
CC(=O)n1cc([C@@H]2C=C(C(=O)N3CCOCC3)O[C@H](OCc3ccc(CO)cc3)C2)c2ccccc21	14	16	1	8	-10	·	·	·	·
COC(=O)CN1C(=O)COc2ccc(S(=O)(=O)N3CCCCC3)cc21	6	-20	5	0	3	·	·	·	·
COc1ccc(N2CCN(C(=O)COC(=O)CCOc3cc(C)ccc3C)CC2)cc1	10	51*	10	2	-7	40*	52*	12*	7
CSc1nc2nccc(-c3ccc(Oc4ccccc4)cc3)n2n1	11	56*	1	2	-19	16	22	2	10
c1ccc(-c2cc(-c3nc4ccccc4[nH]3)c3ccccc3n2)cc1	16	83*	-17	12	24	40*	66*	12*	8
O=C(NC1=C(Nc2ccc(Cl)cc2)C(=O)c2ccccc2C1=O)c1ccccc1	8	26	-3	5	-4	·	·	·	·
Oc1ccccc1Oc1ncc(Br)c(N2CCOCC2)n1	10	10	-18	1	40*	·	·	·	·
COC(=O)[C@H](Cc1ccccc1)N1C[C@@H](N2CCC[C@H]2C)CS1(=O)=O	0	3	·	·	·	·	·	·	·
Brc1ccccc1-c1nc2c3ccccc3ncn2n1	9	53*	-2	6	8	13	14	10	15
CCOC(=O)Cc1csc(NC(=O)c2cc(-c3ccncc3)nc3ccccc23)n1	14	64*	-5	25	-1	33*	50*	9	7
CCN=C1NC(c2cccc(Cl)c2)C(C(=O)OC)=C(C)N1Cc1ccccc1C(F)(F)F (stereo unspecified)	9	-1	·	·	·	·	·	·	·
COc1ccc(-c2cc(-c3ccc(O)cc3)nc(N)c2C#N)cc1OC	13	50*	-6	12	-5	26*	46	8	15
Cc1nn(C)cc1CN(C)C(=O)c1cc(-c2ccccc2)nc2ccc(Br)cc12	17	65*	-17	18	7	37*	54*	8	8
COc1ccc(CCNC(=O)C(=O)NCC2CCCN2S(=O)(=O)c2ccccc2)cc1 (stereo unspecified)	14	65*	-14	19	20	27*	50*	11	18
CC(C)(C)OC(=O)C[C@@H]1C/C=C\C[C@H](CC(=O)N[C@H](CO)Cc2ccccc2)C(=O)N[C@@H](Cc2ccccc2)COC1=O	17	59*	-1	16	-11	28*	40	5	1
Cc1ccccc1NC(=O)CN1CCc2ccccc2C1	16	-20	-2	1	3	·	·	·	·
CC(C)c1ccc(/C=N/NC(=O)c2ccc(-n3cnnn3)cc2)cc1	16	66*	3	4	-4	32*	48	9	8
Cc1sc2ncnc(N3CCC(C(=O)Nc4cc(Cl)ccc4Cl)CC3)c2c1C	1	63*	56*	36*	34*	30*	42	3	0
COc1cc(-c2nc3ccc(C)cn3c2NCc2ccccc2)ccc1-c1cccc(Cl)c1	4	22	-8	0	8	·	·	·	·
CCOC(=O)[C@]12CCC=C1N(Cc1ccco1)C(=O)[C@H](CC(=O)N1CCCC1)C2	-1	4	-5	-1	9	·	·	·	·
Cc1ccc(C)c(N2CCN(C(=O)CCCOc3cc(=O)n(C)c4ccccc34)CC2)c1	25	54*	-23	22	10	39*	56*	13*	16
O=C(c1cc(-c2cccs2)nc2ccccc12)N1CCN(S(=O)(=O)c2cccc(F)c2)CC1	15	52*	-16	14	19	34*	46	11	12
SMILES	TAAR1 ag	TAAR1 antagonist	CHRM4 PAM	M4 ag	CHRM4 antagonist	TAAR1 nonsel count	TAAR1 ant conf	Ga16 ag counter	TAAR1 ag count
COc1cc(NC(=O)C2CC(c3c(F)cccc3Cl)=NO2)cc(OC)c1OC (stereo unspecified)	17	62*	-12	19	1	35*	35	13*	11
CCc1cc(C(=O)Nc2ccc(OC)nc2)sc1C	2	6	-4	14	6	·	·	·	·
Cc1ccc(C)c(-c2cc(C(=O)Nc3cccnc3)c3ccccc3n2)c1	4	61*	3	14	-3	25*	49*	13*	18
COc1ccc(-c2c(C#N)c(N)nc3c2CCc2ccccc2-3)cc1OC	23	60*	·	·	·	31*	52*	9	24
CCN=C1SC(CC(=O)Nc2ccc(C(F)(F)F)cc2)C(=O)N1CC (stereo unspecified)	24	77*	-9	27	19	38*	65*	13*	14
CCC(=O)N1CCN(c2ccc(NC(=O)c3cc4ccccc4o3)cc2Cl)CC1	25	73*	-18	13	7	49*	66*	13*	12
COc1ccc(/C=N/NC(=O)c2ccc(COc3cccc4cccnc34)cc2)cc1OC	10	54*	-3	10	-28	27*	44	6	3
COc1ccc(NC(=O)CN(C)C(=O)c2cccc3ccccc23)cc1	3	-24	2	1	6	·	·	·	·
CO[C@H]1CN(C)C(=O)c2ccc(NC(=O)C3CCC3)cc2OC[C@H](C)N(Cc2ccccn2)C[C@@H]1C	1	-28	7	3	5	·	·	·	·

Assay outcomes from PubChem BioAssay.
